Reference: ChEMBL document CHEMBL1134544, “Novel selective PDE4 inhibitors. 1. Synthesis, structure-activity relationships, and molecular modeling of 4-(3,4-dimethoxyphenyl)-2H-phthalazin-1-ones and analogues” (J Med Chem, 2001)

What was measured:
Phosphodiesterase 4 = Phosphodiesterase 4 (Homo sapiens, UniProt P27815+Q08499+Q07343+Q08493); assay: Inhibition of PDE4 in the cytosol of human neutrophils; type: protein assay
Outline: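 Cytosol of human polymorphonuclear leukocytes from leukocyte concentrates, with motapizone 1 µM to suppress platelet PDE3. [3H]cAMP hydrolysis (0.5 µM cAMP, Tris-HCl pH 7.4, 5 mM MgCl2), 5 min preincubation plus 15 min at 37 °C. Snake venom nucleotidase step, ion-exchange separation, scintillation counting.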

Phosphodiesterase 3 = Phosphodiesterase 3 (Homo sapiens, UniProt Q14432+Q13370); assay: Inhibition of PDE3 in homogenates of human blood platelets
Outline: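 PDE3 from human blood platelet homogenates. Radiometric assay: 50 mM Tris-HCl pH 7.4, 5 mM MgCl2, 0.5 µM cAMP plus [3H]cAMP; 5 min preincubation then 15 min at 37 °C; HCl stop, Crotalus atrox 5'-nucleotidase, QAE Sephadex separation, blank-corrected counts. Inhibitors at 0.5% DMSO final; IC50 by nonlinear regression; two independent determinations in triplicate.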

Row | Structure (SMILES) | Log IC50 (Phosphodiesterase 4) | Log IC50 (Phosphodiesterase 3)
1 | COc1ccc(C2=NN(c3ccccc3)C(=O)[C@@H]3CC=CC[C@@H]23)cc1OC | -6.1 | –
2 | COc1ccc(C2=NN(c3ccccc3)C(=O)[C@@H]3CCCC[C@@H]23)cc1OC | -5.1 | –
3 | COc1ccc(-c2nn(-c3ccccc3)c(=O)c3ccccc23)cc1OC | -5.8 | –
4 | COc1ccc(C2=NN(Cc3ccccc3)C(=O)CC2)cc1OC | -7.1 | -5.3
5 | COc1ccc(C2=NN(Cc3ccccc3)C(=O)[C@@H]3CCCC[C@H]23)cc1OC | -8.1 | –
6 | COc1ccc(-c2nn(Cc3ccccc3)c(=O)c3c2CCCC3)cc1OC | -5.8 | –
7 | COc1ccc(C2=NNC(=O)[C@@H]3CCCC[C@@H]23)cc1OC | -5.3 | –
8 | COc1ccc(C2=NN(c3ccccc3)C(=O)[C@@H]3CC=CC[C@H]23)cc1OC | -7.9 | –
9 | COc1ccc(C2=NN(c3ccccc3)C(=O)C(C)C2C)cc1OC (stereo not given) | -7.3 | < -5
10 | COc1ccc(-c2nn(-c3ccccc3)c(=O)c3c2CCCC3)cc1OC | -5.3 | –
11 | COc1ccc(C2=NN(Cc3ccccc3)C(=O)[C@@H]3CC=CC[C@H]23)cc1OC | -8.4 | –
12 | COc1ccc(-c2nnc(O)c3c2CCCC3)cc1OC | -5.2 | –
13 | COc1ccc(C2=NN(c3ccccc3)C(=O)C(C)C2)cc1OC (stereo not given) | -6.9 | < -5
14 | COc1ccc(C2=NN(c3ccccc3)C(=O)CC2C)cc1OC (stereo not given) | -6.8 | < -5
15 | COc1ccc(-c2nnc(O)c3ccccc23)cc1OC | -5.8 | –
16 | COc1ccc(-c2nn(Cc3ccccc3)c(=O)c3ccccc23)cc1OC | -6.5 | –
17 | COc1ccc(C2=NNC(=O)CC2)cc1OC | -5.9 | -5.6
18 | COc1ccc(C2=NN(c3ccccc3)C(=O)[C@@H]3CCCC[C@H]23)cc1OC | -7.6 | –
19 | COc1ccc(C2=NN(c3ccccc3)C(=O)CC2)cc1OC | -6.4 | < -5
20 | COc1ccc(C2=NNC(=O)CC2C)cc1OC (stereo not given) | -6.5 | -6.6
21 | COc1ccc(C2=NNC(=O)[C@@H]3CC=CC[C@H]23)cc1OC (relative stereo) | -7 | –
22 | COc1ccc(C2=NNC(=O)[C@@H]3CCCC[C@H]23)cc1OC (relative stereo) | -6.4 | –
23 | COc1ccc(C2=NNC(=O)C(C)C2C)cc1OC (stereo in doubt; 3d) | -6.7 | < -5
24 | COc1ccc(C2=NNC(=O)C(C)C2C)cc1OC (stereo in doubt; 3e) | -6.2 | -5.4
25 | O=c1c2cccnc2c(-c2cccc([N+](=O)[O-])c2)nn1Cc1ccncc1 [PYRIDOPYRIDAZINONE] | -8.3 | –
26 | COc1cc(-c2ccc(=O)[nH]n2)ccc1OC(F)F [ZARDAVERINE] | – | -6.2
